In data set [1] the target is T1, Melanocortin receptor 4 (Homo sapiens, UniProt P32245). The data set is described as follows: Agonist activity at human MC4R expressed in CHO cells assessed as increase of alpha-MSH-stimulated cAMP release pretreated for 10 mins before alpha-MSH challenge measured after 40 mins relative to alpha-MSH. In kind it is functional, cell-based. The essentials:
(§1)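 Each value is the mean of at least three repeat measurements. Functional read-outs give EC50 with % maximal activation.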

Data set [2] can be described thus: Volume of distribution at steady state in Sprague-Dawley rat at 1 mg/kg, iv and 4 mg/kg, po. In kind it is ADME, organism-based. The settings on record: in vivo, read-out: Vdss.
Data set [3] has as its system Rattus norvegicus. The data set is described as follows: Dose-normalized AUC in Sprague-Dawley rat at 1 mg/kg, iv and 4 mg/kg, po. In kind it is ADME, organism-based. The note with it: in vivo.
Data set [4] can be described thus: Half life in Sprague-Dawley rat at 1 mg/kg, iv and 4 mg/kg, po. In kind it is ADME, organism-based. The settings on record: in vivo.
Data set [5] in a line: Clearance in Sprague-Dawley rat at 1 mg/kg, iv and 4 mg/kg, po. In kind it is ADME, organism-based. The note with it: in vivo.
Data set [6] can be described thus: Agonist activity at human MC1bR expressed in CHO cells assessed as increase of alpha-MSH-stimulated cAMP release pretreated for 10 mins before alpha-MSH challenge measured after 40 mins. In kind it is functional, cell-based. In short, it runs like this: as §1
Data set [7] in a line: Agonist activity at human MC1bR expressed in CHO cells assessed as increase of alpha-MSH-stimulated cAMP release pretreated for 10 mins before alpha-MSH challenge measured after 40 mins relative to alpha-MSH. In kind it is functional. In short, it runs like this:
as §1

Data set [8] in a line: Oral bioavailability in Sprague-Dawley rat at 4 mg/kg. The settings on record: in vivo. In kind it is ADME, organism-based.
For data set [9], the target named is T1, Melanocortin receptor 4. The data set is described as follows: Agonist activity at human MC4R expressed in CHO cells assessed as increase of alpha-MSH-stimulated cAMP release pretreated for 10 mins before alpha-MSH challenge measured after 40 mins. In kind it is functional, cell-based. In short, it runs like this: as §1
The target in data set [10] is T1, Melanocortin receptor 4. The data set is described as follows: Displacement of [125I]-NDP-R-MSH from human MC4R expressed in CHO cells after 1.5 hrs by scintillation counting. In kind it is cell-based. In short, it runs like this: as §1
On the technique in general: Displacement assays read how much labelled ligand stays bound in the presence of the test substance.

Data set [11] deals with Rattus norvegicus. The data set is described as follows: Antiobesity activity in wild type 14 days diet-induced obese rat model assessed as reduction in body weight at 10 mg/kg, po BID. In kind it is functional, organism-based. More on the design: dose 10 mg/kg.
The subject of data set [12] is Rattus norvegicus. The data set is described as follows: Antiobesity activity in wild type 14 days diet-induced obese rat model assessed as reduction in body weight at 6 mg/kg, po BID. In kind it is functional, organism-based. On the set-up: dose 6 mg/kg. The essentials: (§2)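 Diet-induced obese rats were dosed orally twice daily for 14 days at 2, 6 or 20 mpk. Vehicle and orally dosed positive-control groups were included. Body weight was recorded daily and expressed as change in grams.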

The subject of data set [13] is Mus musculus. The experiment in a line: Antiobesity activity in wild type diet-induced obese mouse model assessed as reduction in body weight at 10 mg/kg, po. In kind it is functional, organism-based. More on the design: dose 10 mg/kg. The essentials: (§3)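 Wild-type and MC4R/3R knockout mice received a single oral dose of 10 mg/kg, with a vehicle-dosed group for each genotype. Food intake and body weight change were measured against vehicle.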

Another data set addresses Melanocortin receptor 3 (Mus musculus, UniProt P33033). The data set is described as follows: Agonist activity at mouse MC3 receptor. In kind it is functional.
In data set [14] the test system is Mus musculus. The data set is described as follows: Antiobesity activity in wild type diet-induced obese mouse model assessed as reduction in food intake at 10 mg/kg, po. On the set-up: dose 10 mg/kg. In kind it is functional, organism-based. In short, it runs like this: as §3
Data set [15] relates to Mus musculus. The experiment in a line: Antiobesity activity in MC4R/3R knockout diet-induced obese mouse model assessed as reduction in food intake at 10 mg/kg, po. In kind it is functional, organism-based. More on the design: dose 10 mg/kg. In short, it runs like this: as §3
Data set [16] concerns Mus musculus. The data set is described as follows: Antiobesity activity in MC4R/3R knockout diet-induced obese mouse model assessed as reduction in body weight at 10 mg/kg, po. In kind it is functional, organism-based. More on the design: dose 10 mg/kg. In short, it runs like this: as §3
The subject of data set [17] is Rattus norvegicus. The data set is described as follows: Antiobesity activity in wild type 14 days diet-induced obese rat model assessed as reduction in body weight at 20 mg/kg, po BID. In kind it is functional, organism-based. More on the design: dose 20 mg/kg. The essentials:
as §2

Activity calls are given as the source filed them. The rule behind the calls is not given here.

Broadly, the half-life is how long it takes for the measured level to halve. Lower therefore signals fast loss. Usually EC50 stands for the concentration needed to bring the measured effect to its halfway point. The term bioavailability denotes the share of a dose that reaches the circulation, judged against a reference dose that is usually intravenous. A low value points to little systemic uptake. The term IC50 denotes the concentration at which inhibition is half-maximal. The low end stands for higher potency, the high end for lower potency.

T1 sequence (P32245 whole entry): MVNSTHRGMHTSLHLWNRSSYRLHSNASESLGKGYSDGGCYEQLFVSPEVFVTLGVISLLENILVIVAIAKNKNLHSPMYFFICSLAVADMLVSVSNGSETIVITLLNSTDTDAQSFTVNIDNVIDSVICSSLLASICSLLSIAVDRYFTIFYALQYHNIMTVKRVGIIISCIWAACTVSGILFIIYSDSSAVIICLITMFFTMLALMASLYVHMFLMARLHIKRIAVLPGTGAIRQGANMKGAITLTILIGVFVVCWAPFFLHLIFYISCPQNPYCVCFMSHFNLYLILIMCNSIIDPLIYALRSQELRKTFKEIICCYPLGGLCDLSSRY
Chain of Melanocortin receptor 3 (P33033 whole entry): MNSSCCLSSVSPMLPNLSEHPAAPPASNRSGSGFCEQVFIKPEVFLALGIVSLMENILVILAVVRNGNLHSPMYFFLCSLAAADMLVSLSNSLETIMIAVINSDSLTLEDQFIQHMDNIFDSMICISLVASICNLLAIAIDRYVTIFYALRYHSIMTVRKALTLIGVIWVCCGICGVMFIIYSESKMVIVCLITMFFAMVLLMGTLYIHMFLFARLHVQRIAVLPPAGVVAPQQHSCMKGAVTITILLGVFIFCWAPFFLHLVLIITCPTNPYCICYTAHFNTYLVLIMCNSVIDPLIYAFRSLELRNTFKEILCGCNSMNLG

As to `CC(=O)N(C)C(C)(C)[C@@H]1CC2(CCN(C(=O)[C@@H]3CN(C(C)(C)C)C[C@H]3c3ccc(F)cc3F)CC2)c2cc(Cl)c(C)cc21`, the Activity at Melanocortin receptor 4 [1] came out at 112%; in data set [7] it was 35%. Further, in data set [2], the Vd worked out at 10.4 L/kg. In the data set on Rattus norvegicus [3], the AUC/dose came to 0.83 µM·h/mg/kg. The half-life in data set [4] was 15.1 h. Also, the clearance in [5] was found to be 9.1 mL/min/kg. Also, the results for the EC50 (in [6]; at Melanocortin receptor 4 [9]) were 494 nM and 2.1 nM, respectively. The bioavailability in data set [8] was found to be 22%. For the same molecule, at Melanocortin receptor 4 [10], the IC50 was determined as 8.5 nM.
In the case of `CC[C@H](NC(C)=O)c1cc(Cl)ccc1C1CCN(C(=O)[C@@H]2CN(C(C)(C)C)C[C@H]2c2ccc(F)cc2F)CC1`, at Melanocortin receptor 4 [1], the Activity stood at 97%. For the same molecule, the outcome with Rattus norvegicus [11] was Active.
With `Cc1cc2c(cc1Cl)C1(CCN(C(=O)[C@@H]3CN(C(C)(C)C)C[C@H]3c3ccc(F)cc3F)CC1)C[C@@H]2C(C)(C)C(=O)N(C)C`, the Activity was determined as 108% on Melanocortin receptor 4 [1] and 92% in [7]. In addition, the Vd in data set [2] came out at 6.95 L/kg. In the data set with Rattus norvegicus [3], this molecule returned an AUC/dose of 0.39 µM·h/mg/kg. Further, the half-life in [4] is 5.14 h. The same molecule displayed a clearance in [5] of 17.2 mL/min/kg. In addition, the EC50 came out at 255 nM in [6] and 0.87 nM on Melanocortin receptor 4 [9]. The bioavailability in data set [8] turned out to be 24%. This molecule also displayed an IC50 on Melanocortin receptor 4 [10] of 0.71 nM.
For the molecule `CC(=O)NC(C)(C)[C@@H]1CC2(CCN(C(=O)[C@@H]3CN(C(C)(C)C)C[C@H]3c3ccc(F)cc3F)CC2)c2cc(Cl)c(C)cc21`, the outcome in the data set with Rattus norvegicus [12], in the data set on Mus musculus [13], in the data set with Mus musculus [14] and in the data set with Rattus norvegicus [17] was Active. In addition, the Activity at Melanocortin receptor 4 [1] came to 109%; in [7], 25%. The EC50 turned out to be 1700 nM on Melanocortin receptor 3, 1020 nM in data set [6] and 4.6 nM at Melanocortin receptor 4 [9]. Also, the outcome in the data set on Mus musculus [15] and in the data set with Mus musculus [16] was inactive.
In the case of `Cc1cc2c(cc1Cl)C1(CCN(C(=O)[C@@H]3CN(C(C)(C)C)C[C@H]3c3ccc(F)cc3F)CC1)C[C@@H]2C(C)(C)C(=O)NCCO`, the figures for the Activity (on Melanocortin receptor 4 [1]; in data set [7]) were 100% and 56%, respectively. Further, the EC50 in data set [6] worked out at 83 nM; at Melanocortin receptor 4 [9] it was 1.3 nM. Moreover, the IC50 on Melanocortin receptor 4 [10] worked out at 2.6 nM.
On to `Cc1cc2c(cc1Cl)C1(CCN(C(=O)[C@@H]3CN(C(C)(C)C)C[C@H]3c3ccc(F)cc3F)CC1)C[C@@H]2C(C)(C)C(=O)NC1CCOCC1`, for which the Activity at Melanocortin receptor 4 [1] was determined as 92%; in data set [7], 74%. The EC50 in [6] turned out to be 260 nM; at Melanocortin receptor 4 [9] it was 2.3 nM. This molecule displayed an IC50 on Melanocortin receptor 4 [10] of 2.5 nM.
Take `Cc1cc2c(cc1Cl)C1(CCN(C(=O)[C@@H]3CN(C(C)(C)C)C[C@H]3c3ccc(F)cc3F)CC1)C[C@@H]2C(C)(C)C(=O)NCCF`: the Activity stood at 84% at Melanocortin receptor 4 [1] and 48% in [7]. Also, the values for the half-maximal effective concentration (EC50) (in data set [6]; on Melanocortin receptor 4 [9]) were 260 nM and 1.1 nM, respectively. In addition, the IC50 at Melanocortin receptor 4 [10] worked out at 2.6 nM.
For `Cc1cc2c(cc1Cl)C1(CCN(C(=O)[C@@H]3CN(C(C)(C)C)C[C@H]3c3ccc(F)cc3F)CC1)C[C@@H]2C(C)(C)C(=O)N1CC(F)(F)C1`, the Activity on Melanocortin receptor 4 [1] is 78%; in data set [7], 46%. For the same molecule, the Vd in [2] is 8.88 L/kg. The molecule also returned an AUC/dose in the data set on Rattus norvegicus [3] of 0.35 µM·h/mg/kg. Also, the half-life in data set [4] was 7.3 h. In data set [5], this molecule yielded a clearance of 21.8 mL/min/kg. For the same molecule, the EC50 in data set [6] came to 430 nM; on Melanocortin receptor 4 [9] it was 4.3 nM. The bioavailability in data set [8] was determined as 29%. Also, the IC50 on Melanocortin receptor 4 [10] turned out to be 1.8 nM.
As for `CC(=O)NC(C)(C)[C@H]1CC2(CCN(C(=O)[C@@H]3CN(C(C)(C)C)C[C@H]3c3ccc(F)cc3F)CC2)c2cc(Cl)c(C)cc21`, the Activity on Melanocortin receptor 4 [1] worked out at 90%; in data set [7], 43%. Besides, the EC50 in data set [6] was determined as 260 nM; at Melanocortin receptor 4 [9] it was 3.3 nM. On Melanocortin receptor 4 [10], this molecule came in with an IC50 of 4.5 nM.

These data come from ChEMBL document CHEMBL1800059, “Spiroindane based amides as potent and selective MC4R agonists for the treatment of obesity” (Bioorg Med Chem Lett, 2010).
